# Measured values from ChEMBL document CHEMBL1152757, “Stereoselective synthesis and biological evaluation of syn-1-amino-3-[18F]fluorocyclobutyl-1-carboxylic acid as a potential positron emission tomography brain tumor imaging agent” (Bioorg Med Chem, 2009).
# Key:
# Brain = test: Biodistribution in brain of rat 9L cells implanted Fischer rat at 15 to 30 uCi, iv after 120 mins by gamma-counter; format: ADME, organism-based; conditions: in vivo, 2 h
# Method in brief: (§1)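 Male Fischer 344 rats (125-175 g) implanted intracranially by stereotactic injection of 5 × 10^4 9L gliosarcoma cells. Used 10-12 days after implantation. Tracer given into the tail vein at 15-30 µCi in 0.1-0.3 mL sterile saline. Groups of 4 were sacrificed at 15, 30, 60 and 120 min. Tissues were weighed and gamma-counted against dose standards, and counts decay-corrected to %ID/g (mean ± SD). One-way ANOVA.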
# Liver [1] = test: Biodistribution in liver of rat 9L cells implanted Fischer rat at 15 to 30 uCi, iv after 15 mins by gamma-counter; format: ADME, organism-based; conditions: in vivo, 0.25 h; method in brief: as §1
# Bone [2] = test: Biodistribution in bone of rat 9L cells implanted Fischer rat at 15 to 30 uCi, iv after 60 mins by gamma-counter; format: ADME, organism-based, Bone element; conditions: in vivo, 1 h; method in brief: as §1
# Muscle tissue [3] = test: Biodistribution in muscle of rat 9L cells implanted Fischer rat at 15 to 30 uCi, iv after 15 mins by gamma-counter; format: ADME, organism-based; conditions: in vivo, 0.25 h; method in brief: as §1
# Muscle tissue [4] = test: Biodistribution in muscle of rat 9L cells implanted Fischer rat at 15 to 30 uCi, iv after 30 mins by gamma-counter; format: ADME, organism-based; conditions: in vivo, 0.5 h; method in brief: as §1
# Heart [5] = test: Biodistribution in heart of rat 9L cells implanted Fischer rat at 15 to 30 uCi, iv after 60 mins by gamma-counter; format: ADME, organism-based; conditions: in vivo, 1 h; method in brief: as §1
# Bone [6] = test: Biodistribution in bone of rat 9L cells implanted Fischer rat at 15 to 30 uCi, iv after 15 mins by gamma-counter; format: ADME, organism-based, Bone element; conditions: in vivo, 0.25 h; method in brief: as §1
# Spleen [7] = test: Biodistribution in spleen of rat 9L cells implanted Fischer rat at 15 to 30 uCi, iv after 30 mins by gamma-counter; format: ADME, organism-based; conditions: in vivo, 0.5 h; method in brief: as §1
# [8] = Ratio of drug level from tumor to brain of rat 9L cells implanted Fischer rat at 15 to 30 uCi, iv after 120 mins by gamma-counter; format: ADME, organism-based; conditions: in vivo, 2 h
# Method in brief: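 Male Fischer 344 rats (125-175 g) received intracranial implants of 9L cells (5 × 10^4 cells) and were used 10-12 days later. Tracer was given by tail vein at 15-30 µCi in 0.1-0.3 mL sterile saline. Groups of 4 were killed at each time point. Tissues were weighed and gamma counted against dose standards with decay correction, giving %ID/g (mean). The ratio is tumor %ID/g over normal brain %ID/g.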
# Heart [9] = test: Biodistribution in heart of rat 9L cells implanted Fischer rat at 15 to 30 uCi, iv after 15 mins by gamma-counter; format: ADME, organism-based; conditions: in vivo, 0.25 h; method in brief: as §1
# [10] = Biodistribution in tumor of rat 9L cells implanted Fischer rat at 15 to 30 uCi, iv after 120 mins by gamma-counter; format: ADME, organism-based, Neoplasm; conditions: in vivo, 2 h; method in brief: as §1
# Blood [11] = test: Biodistribution in blood of rat 9L cells implanted Fischer rat at 15 to 30 uCi, iv after 60 mins by gamma-counter; format: ADME, organism-based; conditions: in vivo, 1 h; method in brief: as §1
# Pancreas [12] = test: Biodistribution in pancreas of rat 9L cells implanted Fischer rat at 15 to 30 uCi, iv after 15 mins by gamma-counter; format: ADME, organism-based; conditions: in vivo, 0.25 h; method in brief: as §1
# Lung = test: Biodistribution in lung of rat 9L cells implanted Fischer rat at 15 to 30 uCi, iv after 30 mins by gamma-counter; format: ADME, organism-based; conditions: in vivo, 0.5 h; method in brief: as §1
# [13] = Biodistribution in testis of rat 9L cells implanted Fischer rat at 15 to 30 uCi, iv after 15 mins by gamma-counter; format: ADME, organism-based; conditions: in vivo, 0.25 h; method in brief: as §1
# 9L = test: Drug uptake in rat 9L cells assessed as intracellular accumulation after 30 mins measured per 5 x 10^5 cells by gamma-counter; format: ADME, cell-based; conditions: 0.5 h
# Method in brief: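 9L cells were grown in DMEM with 10% FCS and penicillin/streptomycin, then trypsinized and washed twice in HBSS. About 5 × 10^5 cells received 5 µCi tracer in amino acid-free HBSS for 30 min at 37 °C, without or with 10 mM BCH (L-type inhibitor). Cells were centrifuged and rinsed twice with ice-cold HBSS, then gamma-counted with decay correction. Uptake expressed as % of standard per 5 × 10^5 cells. Triplicates, 1-way ANOVA.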
# Muscle tissue [14] = test: Biodistribution in muscle of rat 9L cells implanted Fischer rat at 15 to 30 uCi, iv after 120 mins by gamma-counter; format: ADME, organism-based; conditions: in vivo, 2 h; method in brief: as §1
# [15] = Biodistribution in tumor of rat 9L cells implanted Fischer rat at 15 to 30 uCi, iv after 15 mins by gamma-counter; format: ADME, organism-based, Neoplasm; conditions: in vivo, 0.25 h; method in brief: as §1
# Pancreas [16] = test: Biodistribution in pancreas of rat 9L cells implanted Fischer rat at 15 to 30 uCi, iv after 120 mins by gamma-counter; format: ADME, organism-based; conditions: in vivo, 2 h; method in brief: as §1
# [17] = Biodistribution in testis of rat 9L cells implanted Fischer rat at 15 to 30 uCi, iv after 60 mins by gamma-counter; format: ADME, organism-based; conditions: in vivo, 1 h; method in brief: as §1
# Blood [18] = test: Biodistribution in blood of rat 9L cells implanted Fischer rat at 15 to 30 uCi, iv after 15 mins by gamma-counter; format: ADME, organism-based; conditions: in vivo, 0.25 h; method in brief: as §1
# Blood [19] = test: Biodistribution in blood of rat 9L cells implanted Fischer rat at 15 to 30 uCi, iv after 120 mins by gamma-counter; format: ADME, organism-based; conditions: in vivo, 2 h; method in brief: as §1
# Kidney [20] = test: Biodistribution in kidney of rat 9L cells implanted Fischer rat at 15 to 30 uCi, iv after 30 mins by gamma-counter; format: ADME, organism-based; conditions: in vivo, 0.5 h; method in brief: as §1
# Spleen [21] = test: Biodistribution in spleen of rat 9L cells implanted Fischer rat at 15 to 30 uCi, iv after 15 mins by gamma-counter; format: ADME, organism-based; conditions: in vivo, 0.25 h; method in brief: as §1
# Kidney [22] = test: Biodistribution in kidney of rat 9L cells implanted Fischer rat at 15 to 30 uCi, iv after 120 mins by gamma-counter; format: ADME, organism-based; conditions: in vivo, 2 h; method in brief: as §1
# Liver [23] = test: Biodistribution in liver of rat 9L cells implanted Fischer rat at 15 to 30 uCi, iv after 60 mins by gamma-counter; format: ADME, organism-based; conditions: in vivo, 1 h; method in brief: as §1
structure (smiles),measurement,setting,value
N[C@]1(C(=O)O)C[C@H]([18F])C1,Drug uptake,Brain,0.25 % ID/g
same,Drug uptake,Liver [1],0.73 % ID/g
same,Drug uptake,Bone [2],0.28 % ID/g
same,Drug uptake,Muscle tissue [3],0.35 % ID/g
same,Drug uptake,Muscle tissue [4],0.43 % ID/g
same,Drug uptake,Heart [5],0.38 % ID/g
same,Drug uptake,Bone [6],0.25 % ID/g
same,Drug uptake,Spleen [7],0.61 % ID/g
same,Ratio,[8],7.7
same,Drug uptake,Heart [9],0.43 % ID/g
same,Drug uptake,[10],1.93 % ID/g
same,Drug uptake,Blood [11],0.32 % ID/g
same,Drug uptake,Pancreas [12],2.37 % ID/g
same,Drug uptake,Lung,0.57 % ID/g
same,Drug uptake,[13],0.17 % ID/g
same,Drug uptake,9L,15.8 %ID
same,Drug uptake,Muscle tissue [14],0.39 % ID/g
same,Drug uptake,[15],1.4 % ID/g
same,Drug uptake,Pancreas [16],2.78 % ID/g
same,Drug uptake,[17],0.27 % ID/g
same,Drug uptake,Blood [18],0.36 % ID/g
same,Drug uptake,Blood [19],0.26 % ID/g
same,Drug uptake,Kidney [20],0.8 % ID/g
same,Drug uptake,Spleen [21],0.68 % ID/g
same,Drug uptake,Kidney [22],0.56 % ID/g
same,Drug uptake,Liver [23],0.41 % ID/g
